C-LANA FP – inhibitors of KSHV LANA C-terminal domain DNA binding; MBP-C-LANA/FAM-LBS DNA binding, fluorescence polarization; inhibition, % at 9 µM; actives 0.078% (n = 340,000); AID 504423;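 active = highest replicate inhibition at or above 60% at 9 µM, even if other replicates fall short; inactive = all replicates below 60% inhibition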
Keap1-Nrf2 PPI – Keap1-Nrf2 (human) interaction inhibition; Keap1 Kelch-Nrf2 peptide fluorescence polarization, 1536-well; inhibition, % at 9.4 µM; AID 504523; actives 0.15% (n = 340,000); Q14145; in the data active = inhibition above about 12%;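 note: human Keap1 Kelch domain with fluorescein labeled Nrf2 9mer peptide probe; higher means more block of Keap1 binding to Nrf2 peptide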
Tn7 DDE FP – DD(E)-Tn7 binding inhibition, primary FP screen; P02675; FP displacement of FITC-Tn7 peptide from fibrin DD(E); 0% = median of compound wells per plate; inhibition, % at 8.3 µM; actives 0.13% (n = 370,000);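 active = inhibition above the mean of compounds falling within the control limits plus 3 SD of them, cut at about 14% in these data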
Target sequence (P02675 whole entry, looked up): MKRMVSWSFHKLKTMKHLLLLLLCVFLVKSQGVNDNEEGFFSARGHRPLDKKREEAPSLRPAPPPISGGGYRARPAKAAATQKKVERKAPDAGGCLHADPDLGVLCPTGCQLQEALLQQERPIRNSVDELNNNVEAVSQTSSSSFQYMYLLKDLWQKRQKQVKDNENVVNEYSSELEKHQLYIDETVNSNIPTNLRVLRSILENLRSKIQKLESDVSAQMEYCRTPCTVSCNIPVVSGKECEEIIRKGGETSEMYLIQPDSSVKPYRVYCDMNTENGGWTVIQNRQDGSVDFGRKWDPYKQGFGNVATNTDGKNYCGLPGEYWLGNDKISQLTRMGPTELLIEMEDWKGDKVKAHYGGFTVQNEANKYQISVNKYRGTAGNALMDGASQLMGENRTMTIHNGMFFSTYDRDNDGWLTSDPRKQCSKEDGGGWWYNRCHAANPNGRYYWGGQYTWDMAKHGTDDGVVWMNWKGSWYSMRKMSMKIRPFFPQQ
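system = human fibrin DD(E) protein | quantity = DD(E) 2 µM final | medium = Tris/NaCl/CaCl2 buffer, pH 7.8 | also added = labelled Tn7 tracer, 0.1 µM | compound dosing = single point at 8.3 µM | timing = compound with protein 10 min, then 3 h after probe, room temperature | signal = FP measurement | benchmarks = Aha-Tn7 high control | repeats = one replicate per compound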
Tn6 DDE FP – inhibitors of Tn6 peptide binding to human fibrin DD(E) | P02675 | Fibrin DD(E) TRITC-Tn6 fluorescence polarization displacement | inhibition, % at 8.3 µM | actives 0.21% (n = 370,000);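 active = inhibition above a per-campaign cutoff: mean of compounds within control limits plus 3 SD, cut at about 15% in these data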
RTF Ca sens act – cardiac RTF calcium sensitization | IANBD-labeled TnC RTF fluorescence at EC20 calcium; 0% EC20 calcium, 100% full calcium | activation, % at 7.2 µM | actives 0.24% (n = 340,000) | AID 493008;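 active = activation above the mean over all tested compounds plus 3 SD, cut at about 30% in these data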;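 note: rise in fluorescence read as greater calcium sensitivity of cardiac thin filaments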
RTF Ca sens inh – cardiac RTF calcium desensitization; inhibition, % at 7.15 µM; P19429+P45379; IANBD-labeled cardiac RTF, Ca2+ fluorescence; actives 0.12% (n = 340,000);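 active = inhibition above the mean inhibition of all tested compounds plus 3 SD, cut at about 17% in these data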;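 note: assay run at fixed EC70 calcium of 1.6 mM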
RTF inh confirm – cardiac RTF calcium sensitivity inhibition, confirmation; inhibition, % at 7.15 µM; shares compounds with RTF Ca sens inh; actives 8% (n = 360); reconstituted cardiac thin filaments, calcium sensitivity fluorescence; in the data active = inhibition above about 18%
Large screens that a line does not name were inactive (follow-up assays come after a bar, where shown). An excerpt weighted towards active compounds, which were near 0.73% of everything screened.

C/C(=N\NC(=S)NCc1ccccc1)c1ccc(C)o1	RTF Ca sens inh 21 | RTF inh confirm inactive
CCCCCCCCN1C(=O)[C@@H](CC(=O)N2CCCC2)C[C@@]2(C(=O)OC)C1=C[C@H](C(C)(C)C)O[C@@H]2C	none (no result: C-LANA FP, Keap1-Nrf2 PPI, RTF Ca sens act, RTF Ca sens inh)
CCN1CCCC1CNC1=NCCCCC1 (centres undefined)	none
O=C(OC12CCCN(C1)/C(=C/c1ccc(Cl)cc1)C2)c1cccc(F)c1 (centres undefined)	none (no result: C-LANA FP, Keap1-Nrf2 PPI, RTF Ca sens act, RTF Ca sens inh)
CCCCC(CC)CN=C(N)NC(N)=NCCCCCCN=C(N)NC(N)=NCC(CC)CCCC (centres undefined)	RTF Ca sens inh 23 (no result: Tn7 DDE FP, Tn6 DDE FP) | RTF inh confirm inactive
Cc1nc2c(-c3ccc(F)cc3)cnn2c(N)c1-c1ccccc1	RTF Ca sens inh 20 | RTF inh confirm inactive
COc1ccc(-c2cc(-c3ccc(OC)cc3)[nH]n2)cc1	RTF Ca sens inh 17 | RTF inh confirm inactive
CC(C)(C)c1ccc(NC(=O)CSc2n[nH]c(=O)n2C2CC2)cc1	none
O=S1(=O)c2ccc(Br)cc2OC[C@H](Cc2ccccc2)N1Cc1cn(Cc2ccc(Cl)cc2)nn1	none (no result: C-LANA FP, Keap1-Nrf2 PPI, RTF Ca sens act, RTF Ca sens inh)
CN1C(=O)N(CC(=O)Nc2sccc2C(N)=O)C(=O)C12CCCCC2	RTF Ca sens inh 17 | RTF inh confirm inactive
Cc1ccc(CSc2nnc(SCC(=O)N/N=C/c3c[nH]c4ccccc34)s2)cc1	RTF Ca sens inh 23 | RTF inh confirm inactive
C=CC[C@H]1c2ccccc2[C@H]2N3N=Cc4ccccc4[C@H]3[C@H](CCCC)C(=O)N2N1C(=O)c1ccccc1	none (no result: C-LANA FP, Keap1-Nrf2 PPI, RTF Ca sens act, RTF Ca sens inh)
O=c1cc(N2CCc3ccccc32)[nH]c(=O)n1-c1ccccc1Cl	RTF Ca sens inh 17 | RTF inh confirm inactive
O=S(=O)(CC1NCc2ccccc21)NCc1ccc(F)cc1 (centres undefined)	none (no result: C-LANA FP, Keap1-Nrf2 PPI, RTF Ca sens act, RTF Ca sens inh)
COc1ccccc1NC(=S)N(Cc1ccccn1)Cc1ccccc1Cl	RTF Ca sens inh 17 | RTF inh confirm inactive
COc1ccccc1CN(C)CC(=O)Nc1ccc(Cl)cc1C(F)(F)F	RTF Ca sens inh 18 | RTF inh confirm inactive
O=C(NCc1ccccc1)c1ccc(F)c(S(=O)(=O)N2CCOCC2)c1	RTF Ca sens inh 63 | RTF inh confirm inactive
COc1ccccc1-c1sc2ccccc2c1-c1ccc(O)cc1	none
COc1ccc(NC(=O)CN(C)C(=O)c2cc3c(s2)CCCCC3)cc1	none
O=C1CCC2(CCC(c3ccccc3)CC2)N1CCCO (centres undefined)	none (no result: C-LANA FP, Keap1-Nrf2 PPI, RTF Ca sens act, RTF Ca sens inh)
Cc1cc(/C=C2\SC(=S)N(C)C2=O)c(C)n1-c1ccc(O)cc1	none
COc1ccc(CCNC(=O)Nc2nc(C(N)COCc3ccccc3)cs2)cc1OC (centres undefined)	none (no result: C-LANA FP, Keap1-Nrf2 PPI, RTF Ca sens act, RTF Ca sens inh)
CC1CCCCN1C(=O)c1cc(Cl)ccc1[N+](=O)[O-] (centres undefined)	RTF Ca sens inh 20 | RTF inh confirm inactive
CCc1ccc(OCC(=O)NNC(=O)c2nn(CC)c(=O)c3ccccc23)cc1	RTF Ca sens inh 18 | RTF inh confirm inactive
C#CCCN([C@H](C(=O)OC)C(C)C)S(=O)(=O)c1ccccc1Br	none (no result: C-LANA FP, Keap1-Nrf2 PPI, RTF Ca sens act, RTF Ca sens inh)
CCCCCCCCCCC[C@@H](C[C@@H]1OC(=O)[C@H]1CCCCCC)OC(=O)[C@H](CC(C)C)NC=O	RTF Ca sens inh 20 | RTF inh confirm inactive
Cc1nnc(SCC(=O)NCCN2C(=O)CSC2=O)n1-c1ccccc1	RTF Ca sens inh 23 | RTF inh confirm inactive
O=C(COc1ccccc1Cl)Nc1ccc2c(c1)OCO2	RTF Ca sens inh 19 | RTF inh confirm inactive
O=C(NCc1ccc(Cl)cc1)OCCN1C(=O)CCC12CCC(c1ccccc1)CC2 (centres undefined)	none (no result: C-LANA FP, Keap1-Nrf2 PPI, RTF Ca sens act, RTF Ca sens inh)
CCOC1=C2[C@H](c3ccccc3)N(S(=O)(=O)c3ccc(C)cc3)[C@H](C(C)C)[C@H]2C(C#N)(C#N)C(C#N)(C#N)C1	none (no result: C-LANA FP, Keap1-Nrf2 PPI, RTF Ca sens act, RTF Ca sens inh)
Cc1ccc(OCCNC(=O)[C@@H](Cc2ccccc2)NC(=O)[C@H]2O[C@@H](n3ccc(=O)[nH]c3=O)[C@H](O)[C@@H]2O)cc1C	none (no result: C-LANA FP, Keap1-Nrf2 PPI, RTF Ca sens act, RTF Ca sens inh)
O=C(NC(=S)Nn1cnnc1)c1cccc(Br)c1	RTF Ca sens inh 19 | RTF inh confirm inactive
COc1ccc(NC(=O)CN(C)C(=O)c2cc3c(s2)CCC3)cc1	RTF Ca sens inh 20 (no result: Tn7 DDE FP, Tn6 DDE FP) | RTF inh confirm inactive

Compound activity: PubChem BioAssay, several laboratories
